Laboratory results published in ChEMBL document CHEMBL4339251, “Prenylated Bibenzyls from the Chinese Liverwort Radula constricta and Their Mitochondria-Derived Paraptotic Cytotoxic Activities” (J Nat Prod, 2019).
pIC50: −log10 of the molar value. The source made the active and inactive calls. The rule behind the calls is not given here.

How the values were obtained:
[1] = test system: A549; test: Induction of apoptosis in human A549 cells assessed as necrotic cells at 10 uM by annexinV-FITC and propidium iodide staining based flow cytometric analysis (reference value: 1.44%); format: functional
[2] = test system: SW-620; test: Cytotoxicity in human SW620 cells assessed as reduction in cell viability incubated for 48 hrs by MTT assay; format: functional, cell-based; conditions: SW-620, 48 h
Procedure, shortened: (§1)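 MTT viability. U251 and NCI-H1299 were grown in DMEM, the other lines in RPMI 1640, each with 10% FBS, penicillin and streptomycin, at 37 °C in 5% CO2. Cells were seeded in 96-well plates overnight and exposed to a range of concentrations. MTT (5 mg/mL) was added for 4 h, formazan was dissolved in DMSO and absorbance read at 570 nm. Three independent experiments.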

[3] = test system: NCI-H1299; test: Induction of mitochondria-derived paraptosis in human NCI-H1299 cells assessed as reduction in intensity of mitochondria fluorescence up to 24 hrs by Mito-Tracker staining based fluorescence microscopy; format: functional, cell-based
Procedure, shortened: (§2)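 Mitochondrial fluorescence. After treatment for the indicated times, cells were stained with Mito-Tracker Red (100 nM) and 10 000 cells per sample were analysed by flow cytometry. Cells with decreased red fluorescence were gated as "pale" cells.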

[4] = test system: A549; test: Cytotoxicity in human A549 cells assessed as reduction in cell viability at 5 uM incubated for 24 hrs in presence of pan-caspase inhibitor Z-VAD-FMK by MTT assay; format: functional, cell-based
[5] = test system: NCI-H1299; test: Induction of apoptosis in human NCI-H1299 cells assessed as early apoptotic cells at 20 uM by annexinV-FITC and propidium iodide staining based flow cytometric analysis (reference value: 1.26%); format: functional
[6] = test system: NCI-H1299; test: Induction of apoptosis in human NCI-H1299 cells assessed as necrotic cells at 20 uM by annexinV-FITC and propidium iodide staining based flow cytometric analysis (reference value: 3.17%); format: functional
[7] = test system: A549; test: Induction of apoptosis in human A549 cells assessed as necrotic cells at 20 uM by annexinV-FITC and propidium iodide staining based flow cytometric analysis (reference value: 1.44%); format: functional
[8] = test system: A549; test: Induction of mitochondria-derived paraptosis in human A549 cells assessed as reduction in intensity of mitochondria fluorescence up to 24 hrs by Mito-Tracker staining based fluorescence microscopy; format: functional, cell-based; procedure, shortened: as §2
[9] = test system: NCI-H1299; test: Induction of ROS generation in human NCI-H1299 cells after 1 hr by DCFH-DA staining based flow cytometry relative to untreated control; format: functional
Procedure, shortened: (§3)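 ROS by flow cytometry. Cells were exposed for the indicated times, then stained with DCFH-DA (10 μM). DCF mean fluorescence intensity was compared with untreated control. Mean ± SD, n = 3.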

[10] = test system: NCI-H1299; test: Induction of mitochondria dysfunction in human NCI-H1299 cells assessed as mitochondrial membrane potential incubated for 1 hr by JC-1 dye based flow cytometry relative to 0 hrs control; format: functional
Procedure, shortened: (§4)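 Membrane potential. After treatment for the indicated times, ΔΨm was measured by JC-1 (5 μg/mL) staining and flow cytometry, relative to the 0 h control. Mean ± SD, n = 3.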

[11] = test system: NCI-H1299; test: Induction of cytoplasmic vacuolization in human NCI-H1299 cells at 10 uM measured within 3 hrs by optical microscopy; format: functional, cell-based
Procedure, shortened: (§5)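 Morphology. A549 or NCI-H1299 cells were treated at 10 μM and vacuole formation was followed by optical microscopy at the indicated times.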

[12] = test system: A549; test: Induction of apoptosis in human A549 cells assessed as early apoptotic cells at 20 uM by annexinV-FITC and propidium iodide staining based flow cytometric analysis (reference value: 1.47%); format: functional
[13] = test system: A549; test: Induction of apoptosis in human A549 cells assessed as late apoptotic cells at 20 uM by annexinV-FITC and propidium iodide staining based flow cytometric analysis (reference value: 3.14%); format: functional
[14] = test system: NCI-H1299; test: Induction of mitochondria-derived paraptosis in human NCI-H1299 cells assessed as formation of fluorescent vacuoles after 3 hrs by Mito-Tracker staining based fluorescence microscopy; format: functional, cell-based
Procedure, shortened: (§6)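 Live-cell imaging. Treated cells on coverslips were stained with Mito-Tracker Red (100 nM) at 37 °C for 30 min, washed three times with PBS and stained with Hoechst 33342 (10 μg/mL) for 15 min. Images were taken by confocal or fluorescence microscopy at the indicated times.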

[15] = test system: A549; test: Induction of apoptosis in human A549 cells assessed as induction of PARP cleavage at 2.5 to 10 uM incubated for 24 hrs by Western blot analysis; format: functional, cell-based
Procedure, shortened: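 Western blot. Cells were cultured overnight in six-well plates, then exposed to various concentrations for 24 h before immunoblotting.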

[16] = test system: A549; test: Induction of apoptosis in human A549 cells assessed as late apoptotic cells at 10 uM by annexinV-FITC and propidium iodide staining based flow cytometric analysis (reference value: 3.14%); format: functional
[17] = test system: A549; test: Cytotoxicity in human A549 cells assessed as reduction in cell viability incubated for 48 hrs by MTT assay; format: functional, cell-based; conditions: A549, 48 h; procedure, shortened: as §1
[18] = test system: NCI-H1299; test: Cytotoxicity in human NCI-H1299 cells assessed as reduction in cell viability incubated for 48 hrs by MTT assay; format: functional, cell-based; conditions: NCI-H1299, 48 h; procedure, shortened: as §1
[19] = test system: NCI-H1299; test: Induction of cytoplasmic vacuolization in human NCI-H1299 cells at 10 uM treated for 3 hrs after pre-treatment with pan-caspase inhibitor Z-VAD-FMK for 1 hr by optical microscopy; format: functional, cell-based
Procedure, shortened: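 Caspase-inhibitor morphology. Cells were treated with DMSO, 20 μM Z-VAD-FMK, 10 μM compound, or the combinations for 3 h, then imaged by optical microscopy.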

[20] = test system: A549; test: Induction of ROS generation in human A549 cells after 1 hr by DCFH-DA staining based flow cytometry relative to untreated control; format: functional; procedure, shortened: as §3
[21] = test system: A549; test: Induction of mitochondria dysfunction in human A549 cells assessed as mitochondrial membrane potential incubated for 1 hr by JC-1 dye based flow cytometry relative to 0 hrs control; format: functional; procedure, shortened: as §4
[22] = test system: A549; test: Induction of ROS generation in human A549 cells by DCFH-DA staining based flow cytometry; format: functional, cell-based; conditions: TDE = time-dependent effect; procedure, shortened: as §3
[23] = test system: A549; test: Induction of cytoplasmic vacuolization in human A549 cells at 10 uM measured within 3 hrs by optical microscopy; format: functional, cell-based; procedure, shortened: as §5
[24] = test system: A549; test: Induction of mitochondria-derived paraptosis in human A549 cells assessed as formation of fluorescent vacuoles after 3 hrs by Mito-Tracker staining based fluorescence microscopy; format: functional, cell-based; procedure, shortened: as §6
[25] = test system: NCI-H1299; test: Induction of apoptosis in human NCI-H1299 cells assessed as late apoptotic cells at 10 uM by annexinV-FITC and propidium iodide staining based flow cytometric analysis (reference value: 3.29%); format: functional
[26] = test system: NCI-H1299; test: Induction of mitochondria-derived paraptosis in human NCI-H1299 cells assessed as induction of HMGB1 translocation from nucleus to cytoplasm at 10 uM incubated for 24 hrs by immunofluorescence staining; format: functional, cell-based
Procedure, shortened: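 HMGB1 immunofluorescence. Cells were treated at 10 μM for 24 h, fixed in 4% paraformaldehyde for 30 min, permeabilised with 0.3% Triton X-100 for 15 min and blocked with 5% BSA for 30 min. Anti-HMGB1 was applied at 4 °C overnight and the secondary antibody at 37 °C for 1 h. Nuclei were counterstained with DAPI and cells imaged by confocal microscopy.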

[27] = test system: NCI-H1299; test: Induction of apoptosis in human NCI-H1299 cells assessed as early apoptotic cells at 10 uM by annexinV-FITC and propidium iodide staining based flow cytometric analysis (reference value: 1.26%); format: functional
[28] = test system: U-251; test: Cytotoxicity in human U251 cells assessed as reduction in cell viability incubated for 48 hrs by MTT assay; format: functional, cell-based; conditions: U-251, 48 h; procedure, shortened: as §1

COC(=O)c1c(CCc2ccccc2)cc(O)c(CC=C(C)C)c1O
Activity [1]: 2.02% | pIC50 [2]: 5.20 | Activity [3]: Active | Activity [4]: Active | Activity [5]: 1.11% | Activity [6]: 3.49% | Activity [7]: 1.73% | Activity [8]: Active | fold change (FC) [9]: 30 | Activity [10]: 25% | Activity [11]: Active | Activity [12]: 2.44% | Activity [13]: 4.14% | Activity [14]: Active | Activity [15]: inactive | Activity [16]: 3.39% | pIC50 [17]: 5.22 | pIC50 [18]: 5.29 | Activity [19]: Active | fold change (FC) [20]: 20 | Activity [21]: 50% | Activity [22]: Tde | Activity [23]: Active | Activity [24]: Active | Activity [25]: 3.36% | Activity [26]: Active | Activity [27]: 0.57% | pIC50 [28]: 5.05
